ChEMBL document CHEMBL4270642, “Boronic ester-linked macrocyclic lipopeptides as serine protease inhibitors targeting Escherichia coli type I signal peptidase” (Eur J Med Chem, 2018)
Converted amounts (≈) assume the structure as drawn.

Tests used:
[1] = Hemolytic activity in human RBC at 100 uM after 45 mins by spectrophotometric method relative to control; type: ADME, cell-based, Erythrocyte; conditions: red blood cells (erythrocytes), read-out: Activity
Procedure, shortened: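 Heparinized human blood; red cells washed three times in Tyrode buffer pH 7.4. Compound at 100 µM final with 1% DMSO and 50% RBC, shaken (250 rpm) 45 min at 37 °C. Cells pelleted (1000 × g, 10 min); supernatant haemoglobin at 540 nm. Percent lysis relative to buffer-only and 2% Triton X-100 controls.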

Signal peptidase I = Signal peptidase I (Escherichia coli K-12, UniProt P00803); test: Inhibition of Escherichia coli type 1 signal peptidase lepB preincubated for 10 mins followed by Dabcyl-VGGTATAYGAFSRPGLE-(EDANS)-OH substrate addition measured after 2 hrs by FRET based assay
Procedure, shortened: (§1)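 EcLepB (about 50 nM estimated) preincubated 10 min with compound. Reaction started with Dabcyl/EDANS FRET peptide at 8 µM final (Km 20 µM). Fluorescence followed continuously at 535 nm, 22 °C, for 2 h. Cleavage rates plotted against inhibitor concentration; IC50 from non-linear regression of sigmoidal dose-response curves.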

Escherichia coli [2] = test: Antibacterial activity against Escherichia coli ATCC 25922 after 16 to 20 hrs by broth microdilution method; type: functional
Procedure, shortened: (§2)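 Broth microdilution in cation-adjusted Mueller-Hinton II per EUCAST/CLSI; two-fold compound series 64 down to 0.25 µg/mL final. Inoculum from fresh colonies (non-selective agar, 18-24 h, 35 ± 2 °C), adjusted to 0.5 McFarland, diluted to about 5 × 10^5 CFU/mL final. Static incubation 16-20 h at 35 ± 2 °C; MIC read visually as complete growth inhibition against medium-only wells.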

Escherichia coli [3] = test: Antibacterial activity against tolC deficient Escherichia coli CH3130 after 16 to 20 hrs by broth microdilution method; type: functional; procedure, shortened: as §2
Escherichia coli [4] = test: Antibacterial activity against Escherichia coli D22 CGSG 5163 harboring Ips mutant after 16 to 20 hrs by broth microdilution method; type: functional
Procedure, shortened: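 Broth microdilution in cation-adjusted Mueller-Hinton II broth, following EUCAST and CLSI guidelines. Two-fold series at final concentrations 64 down to 0.25 µg/mL, with medium-only and growth controls. Inoculum from fresh colonies (18-24 h, 35 °C ± 2 °C) adjusted to 0.5 McFarland, final ≈5 × 10^5 CFU/mL. Plates incubated unshaken 16-20 h at 35 °C ± 2 °C. MIC read visually as complete inhibition of growth.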

Pseudomonas aeruginosa [5] = test: Antibacterial activity against Pseudomonas aeruginosa PAO1 after 16 to 20 hrs by broth microdilution method; type: functional; procedure, shortened: as §2
Pseudomonas aeruginosa [6] = test: Antibacterial activity against efflux defective Pseudomonas aeruginosa PAO750 after 16 to 20 hrs by broth microdilution method; type: functional; procedure, shortened: as §2
Klebsiella pneumoniae = test: Antibacterial activity against Klebsiella pneumoniae ATCC 13883 after 16 to 20 hrs by broth microdilution method; type: functional; procedure, shortened: as §2
HepG2 = test: Cytotoxicity against human HepG2 cells after 72 hrs by FMSA; type: cell-based; conditions: HepG2, 72 h
Procedure, shortened: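 HepG2 (ATCC) grown in EMEM with 10% FBS, pen/strep, 2 mM L-glutamine, used up to 20 passages. Seeded at 1000 cells/well, cultured overnight, then dosed acoustically from DMSO stocks. Eight two-fold dilutions in duplicate from top 64 or 32 µM; 72 h at 37 °C, 5% CO2. Fluorescein diacetate hydrolysis read at ex 485/em 530 nm; IC50 by non-linear regression.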

Acinetobacter baumannii = test: Antibacterial activity against Acinetobacter baumannii ATCC 19606 after 16 to 20 hrs by broth microdilution method; type: functional; conditions: ATCC 19606 = CIP 70.34 = JCM 6841; procedure, shortened: as §2
Staphylococcus aureus = test: Antibacterial activity against Staphylococcus aureus ATCC 29213 after 16 to 20 hrs by broth microdilution method; type: functional; procedure, shortened: as §2
[7] = target: Signal peptidase I (Escherichia coli K-12) (UniProt P00803); test: Inhibition of Escherichia coli type 1 signal peptidase lepB assessed as residual activity at 10 uM preincubated for 10 mins followed by Dabcyl-VGGTATAYGAFSRPGLE-(EDANS)-OH substrate addition measured after 2 hrs by FRET based assay (reference value: 100%); procedure, shortened: as §1
[8] = target: Signal peptidase I (Escherichia coli K-12) (UniProt P00803); test: Inhibition of Escherichia coli type 1 signal peptidase lepB assessed as residual activity at 5 uM preincubated for 10 mins followed by Dabcyl-VGGTATAYGAFSRPGLE-(EDANS)-OH substrate addition measured after 2 hrs by FRET based assay (reference value: 100%); procedure, shortened: as §1
[9] = target: Signal peptidase I (Escherichia coli K-12) (UniProt P00803); test: Inhibition of Escherichia coli type 1 signal peptidase lepB assessed as residual activity at 2.5 uM preincubated for 10 mins followed by Dabcyl-VGGTATAYGAFSRPGLE-(EDANS)-OH substrate addition measured after 2 hrs by FRET based assay (reference value: 100%); procedure, shortened: as §1
[10] = target: Signal peptidase I (Escherichia coli K-12) (UniProt P00803); test: Inhibition of Escherichia coli type 1 signal peptidase lepB assessed as residual activity at 1.25 uM preincubated for 10 mins followed by Dabcyl-VGGTATAYGAFSRPGLE-(EDANS)-OH substrate addition measured after 2 hrs by FRET based assay (reference value: 100%); procedure, shortened: as §1
[11] = target: Signal peptidase I (Escherichia coli K-12) (UniProt P00803); test: Inhibition of Escherichia coli type 1 signal peptidase lepB assessed as residual activity at 0.625 uM preincubated for 10 mins followed by Dabcyl-VGGTATAYGAFSRPGLE-(EDANS)-OH substrate addition measured after 2 hrs by FRET based assay (reference value: 100%); procedure, shortened: as §1
[12] = target: Signal peptidase I (Escherichia coli K-12) (UniProt P00803); test: Inhibition of Escherichia coli type 1 signal peptidase lepB assessed as residual activity at 0.3125 uM preincubated for 10 mins followed by Dabcyl-VGGTATAYGAFSRPGLE-(EDANS)-OH substrate addition measured after 2 hrs by FRET based assay (reference value: 100%); procedure, shortened: as §1
[13] = target: Signal peptidase I (Escherichia coli K-12) (UniProt P00803); test: Inhibition of Escherichia coli type 1 signal peptidase lepB assessed as residual activity at 0.1563 uM preincubated for 10 mins followed by Dabcyl-VGGTATAYGAFSRPGLE-(EDANS)-OH substrate addition measured after 2 hrs by FRET based assay (reference value: 100%); procedure, shortened: as §1
[14] = target: Signal peptidase I (Escherichia coli K-12) (UniProt P00803); test: Inhibition of Escherichia coli type 1 signal peptidase lepB assessed as residual activity at 0.0781 uM preincubated for 10 mins followed by Dabcyl-VGGTATAYGAFSRPGLE-(EDANS)-OH substrate addition measured after 2 hrs by FRET based assay (reference value: 100%); procedure, shortened: as §1
[15] = target: Signal peptidase I (Escherichia coli K-12) (UniProt P00803); test: Inhibition of Escherichia coli type 1 signal peptidase lepB assessed as residual activity at 0.0391 uM preincubated for 10 mins followed by Dabcyl-VGGTATAYGAFSRPGLE-(EDANS)-OH substrate addition measured after 2 hrs by FRET based assay (reference value: 100%); procedure, shortened: as §1
[16] = target: Signal peptidase I (Escherichia coli K-12) (UniProt P00803); test: Inhibition of Escherichia coli type 1 signal peptidase lepB assessed as residual activity at 0.0195 uM preincubated for 10 mins followed by Dabcyl-VGGTATAYGAFSRPGLE-(EDANS)-OH substrate addition measured after 2 hrs by FRET based assay (reference value: 100%); procedure, shortened: as §1
[17] = target: Signal peptidase I (Escherichia coli K-12) (UniProt P00803); test: Inhibition of Escherichia coli type 1 signal peptidase lepB assessed as residual activity at 0.0098 uM preincubated for 10 mins followed by Dabcyl-VGGTATAYGAFSRPGLE-(EDANS)-OH substrate addition measured after 2 hrs by FRET based assay (reference value: 100%); procedure, shortened: as §1
[18] = target: Signal peptidase I (Escherichia coli K-12) (UniProt P00803); test: Inhibition of Escherichia coli type 1 signal peptidase lepB assessed as residual activity at 0.0049 uM preincubated for 10 mins followed by Dabcyl-VGGTATAYGAFSRPGLE-(EDANS)-OH substrate addition measured after 2 hrs by FRET based assay (reference value: 100%); procedure, shortened: as §1
[19] = target: Signal peptidase I (Escherichia coli K-12) (UniProt P00803); test: Inhibition of Escherichia coli type 1 signal peptidase lepB assessed as residual activity at 0.0024 uM preincubated for 10 mins followed by Dabcyl-VGGTATAYGAFSRPGLE-(EDANS)-OH substrate addition measured after 2 hrs by FRET based assay (reference value: 100%); procedure, shortened: as §1
[20] = target: Signal peptidase I (Escherichia coli K-12) (UniProt P00803); test: Inhibition of Escherichia coli type 1 signal peptidase lepB assessed as residual activity at 0.0012 uM preincubated for 10 mins followed by Dabcyl-VGGTATAYGAFSRPGLE-(EDANS)-OH substrate addition measured after 2 hrs by FRET based assay (reference value: 100%); procedure, shortened: as §1

Chain of Signal peptidase I (P00803 whole entry): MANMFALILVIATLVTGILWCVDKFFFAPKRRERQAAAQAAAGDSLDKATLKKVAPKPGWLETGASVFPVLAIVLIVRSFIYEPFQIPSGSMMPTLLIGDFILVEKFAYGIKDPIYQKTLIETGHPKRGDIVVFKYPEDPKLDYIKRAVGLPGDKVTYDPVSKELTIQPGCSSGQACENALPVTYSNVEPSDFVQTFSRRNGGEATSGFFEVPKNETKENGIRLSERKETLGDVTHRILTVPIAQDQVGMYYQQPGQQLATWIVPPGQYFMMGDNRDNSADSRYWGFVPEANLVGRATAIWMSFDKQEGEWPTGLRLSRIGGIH
Chain of Signal peptidase I (Escherichia coli K-12) (P00803 whole entry): as above

Compound | hemolysis at 0.75 h, 100 µM [1] [%] | IC50 (Signal peptidase I) [nM] | MIC (Escherichia coli [2]) | MIC (Escherichia coli [3]) [µg/mL] | MIC (Escherichia coli [4]) [µg/mL] | MIC (Pseudomonas aeruginosa [5]) [µg/mL] | MIC (Pseudomonas aeruginosa [6]) [µg/mL] | MIC (Klebsiella pneumoniae) [µg/mL] | IC50 (HepG2) [nM] | MIC (Acinetobacter baumannii) [µg/mL] | MIC (Staphylococcus aureus) [µg/mL] | Activity [7] [%] | Activity [8] [%] | Activity [9] [%] | Activity [10] [%] | Activity [11] [%] | Activity [12] [%] | Activity [13] [%] | Activity [14] [%] | Activity [15] [%] | further results
C[C@@H]1NC(=O)[C@@H](NC(=O)[C@H](C)NC(=O)[C@@H](NC(=O)[C@H](CCCN)NC(=O)c2ccc(=O)n(-c3ccccc3)c2)[C@@H](C)O)Cc2cn(nn2)CCO[C@@H]2C[C@@H]3OB1O[C@@H]3C2 | 0.04 | 1660 | > 64 µg/mL | > 64 | > 64 | > 64 | > 64 | > 64 | > 64000 | > 64 | > 64 | 10.4 | 26.8 | 42.8 | 62.1 | 66.9 | 69.5 | 105 | 100 | 91.6 | Activity [16]: 104%; Activity [17]: 101%; Activity [18]: 97.5%; Activity [19]: 82.4%; Activity [20]: 84.6%
C[C@@H]1NC(=O)[C@@H](NC(=O)[C@H](C)NC(=O)[C@@H](NC(=O)[C@H](CCCN)NC(=O)c2ccc(-c3ccccc3)cc2)[C@@H](C)O)Cc2cn(nn2)CCO[C@@H]2C[C@@H]3OB1O[C@@H]3C2 | 0.2 | 72 | > 64 µg/mL | > 64 | > 64 | > 64 | > 64 | > 64 | > 64000 | > 64 | > 64 | 7.2 | 9.7 | 9.9 | 10.6 | 11.8 | 12 | 26.4 | 48.6 | 68.9 | Activity [16]: 83.8%; Activity [17]: 88.3%; Activity [18]: 84.9%; Activity [19]: 94.6%; Activity [20]: 100%
CCCCCCc1ccc(-c2c[nH]c3ccc(C(=O)N[C@@H](CCCN)C(=O)N[C@H](C(=O)N[C@@H](C)C(=O)N[C@H]4Cc5cn(nn5)CCO[C@@H]5C[C@@H]6OB(O[C@@H]6C5)[C@H](C)NC4=O)[C@@H](C)O)cc23)cc1 | 2.8 | 225 | 32 µg/mL | 32 (≈ 34.6 µM) | 16 (≈ 17.3 µM) | 64 (≈ 69.2 µM) | 64 (≈ 69.2 µM) | 64 (≈ 69.2 µM) | 23700 | 64 (≈ 69.2 µM) | 16 (≈ 17.3 µM) | -19.8 | -6.8 | 2.9 | 8.1 | 20.4 | 42.8 | 58.5 | 78.1 | 94.2 | Activity [16]: 101%; Activity [17]: 98.5%; Activity [18]: 99.5%; Activity [19]: 108%; Activity [20]: 106%
C[C@@H]1NC(=O)[C@@H](NC(=O)[C@H](C)NC(=O)[C@@H](NC(=O)[C@H](CCCN)NC(=O)C#Cc2ccc(-c3ccccc3)cc2)[C@@H](C)O)Cc2cn(nn2)CCO[C@@H]2C[C@@H]3OB1O[C@@H]3C2 | 0.01 | 227 | > 64 µg/mL | > 64 | > 64 | > 64 | > 64 | > 64 | 28200 | > 64 | 32 (≈ 38.8 µM) | 6.8 | 13.5 | 17.8 | 22.5 | 25.8 | 30 | 58.2 | 73.1 | 89.3 | Activity [16]: 98.2%; Activity [17]: 99%; Activity [18]: 97.1%; Activity [19]: 106%; Activity [20]: 103%
CCCCCCc1ccc(-c2ccc(C(=O)N3CC(CN)C[C@H]3C(=O)N[C@H](C(=O)N[C@@H](C)C(=O)N[C@@H](CC(N)=O)C(=O)N[C@@H](C)B(O)O)[C@@H](C)O)cc2)cc1 (some centres undefined) | 2.5 | 6 | 16 µM | – | – | – | – | – | 16000 | – | – | – | – | – | – | – | – | – | – | – | –
CCCCCCc1ccc(-n2cc(C(=O)N[C@@H](CCCN)C(=O)N[C@H](C(=O)N[C@@H](C)C(=O)N[C@H]3Cc4cn(nn4)CCO[C@@H]4C[C@@H]5OB(O[C@@H]5C4)[C@H](C)NC3=O)[C@@H](C)O)ccc2=O)cc1 | 0.03 | 495 | > 64 µg/mL | > 64 | > 64 | > 64 | > 64 | > 64 | > 64000 | > 64 | 64 (≈ 70.9 µM) | 17 | 15.8 | 17.3 | 24.3 | 32.6 | 59.3 | 90 | 95.3 | 98.3 | Activity [16]: 111%; Activity [17]: 98.8%; Activity [18]: 101%; Activity [19]: 101%; Activity [20]: 109%
